In article PMC12570389 (RSC Advances, 2025):
“Also recorded” adds a separate entry of the source.

Tests used:
MRC-5 cells = assay: Hydroxyproline content in TGF-β-stimulated MRC-5 cells; assay type: cell-based, human; conditions: 17 (50 μM), 67 (100 μM), nintedanib (10 μM), 48 hours, vs TGF-β model
Summary of the method: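 TGF-β (10 ng mL−1, 48 h) stimulated MRC-5 fibrosis model cells were then exposed to test compound at a single concentration (50 or 100 μM), or to a reference antifibrotic at 10 μM, for 48 h. Hydroxyproline content was compared with the TGF-β-stimulated model.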

COL1A1 = assay: RT-qPCR of COL1A1 mRNA in TGF-β-stimulated MRC-5 cells; assay type: cell-based, human; conditions: 17 (50 μM), 67 (100 μM), nintedanib (10 μM), 48 hours, vs TGF-β model
[1] = tested on: Human diploid fibroblasts (MRC-5); assay: CCK8 viability assay in TGF-β-induced pulmonary fibrosis cell model; assay type: cell-based
Summary of the method: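 MRC-5 fibroblasts were seeded at 2000 cells/well and given TGF-β (10 ng mL−1) for 48 h to build the fibrosis model. Test compound was dissolved in DMSO, diluted in DMEM and applied at 0, 1, 1.25, 2.5, 5, 10, 25, 50 and 100 μmol for 48 h, with a reference antifibrotic as positive control. CCK8 (10% volume) was added, plates incubated 3 h in the dark, and A450 read.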

CCR2 = conditions: Table S5C training set of 3D-QSAR; ref BindingDB; cited from earlier work

| Structure (SMILES) | hydroxyproline (MRC-5 cells) | expression of COL1A1 (COL1A1) | proliferation / 48-hour cell inhibition rate (CCK8) ([1]; TGF-β (10 ng mL^−1) induced MRC-5, 48-hour drug treatment, 0-100 μmol) | cytotoxic effect on the pulmonary fibrosis cell model, comparison ([1]; TGF-β induced MRC-5, 48 h, CCK8) | IC50 (CCR2) |
| --- | --- | --- | --- | --- | --- |
| COC(=O)c1ccc2c(c1)NC(=O)/C2=C(\Nc1ccc(N(C)C(=O)CN2CCN(C)CC2)cc1)c1ccccc1 [nintedanib] | significantly decreased | significantly decreased | effectively suppressed the proliferation; also recorded: concentration-dependent increase in their inhibitory effects | even stronger cytotoxic effect than compound 17 |  |
| Cc1ccc(-c2ccc3c(c2)C=C(C(=O)Nc2ccc(C[N+](C)(C)C4CCOCC4)cc2)CCC3)cc1 [BDBM50088301] |  |  |  |  | 0.03 nM |
